# Columns and labels:
# Enterococcus faecalis [1] = experiment: Bactericidal activity against vancomycin-resistant Enterococcus faecalis clinical isolate 27728 after 24 hrs by two-fold serial dilution method; format: functional; conditions: isolate 27728, 24 h
# Enterococcus faecalis [2] = experiment: Bactericidal activity against vancomycin-resistant Enterococcus faecalis clinical isolate 5648 after 24 hrs by two-fold serial dilution method; format: functional; conditions: isolate 5648, 24 h
# Enterococcus faecium [3] = experiment: Bactericidal activity against vancomycin-resistant Enterococcus faecium clinical isolate 17301 after 24 hrs by two-fold serial dilution method; format: functional; conditions: isolate 17301, 24 h
# Enterococcus faecium [4] = experiment: Bactericidal activity against vancomycin-resistant Enterococcus faecium clinical isolate 23/240 after 24 hrs by two-fold serial dilution method; format: functional; conditions: isolate 23/240, 24 h
# Enterococcus faecium [5] = experiment: Bactericidal activity against vancomycin-resistant Enterococcus faecium clinical isolate 10177 after 24 hrs by two-fold serial dilution method; format: functional; conditions: isolate 10177, 24 h
# Enterococcus faecium [6] = experiment: Bactericidal activity against vancomycin-resistant Enterococcus faecium clinical isolate 15/213 after 24 hrs by two-fold serial dilution method; format: functional; conditions: isolate 15/213, 24 h
# Enterococcus faecium [7] = experiment: Bactericidal activity against vancomycin-resistant Enterococcus faecium clinical isolate 5396 after 24 hrs by two-fold serial dilution method; format: functional; conditions: isolate 5396, 24 h
# Enterococcus faecium [8] = experiment: Bactericidal activity against vancomycin-resistant Enterococcus faecium clinical isolate 31176 after 24 hrs by two-fold serial dilution method; format: functional; conditions: isolate 31176, 24 h
# Enterococcus faecium [9] = experiment: Bactericidal activity against vancomycin-resistant Enterococcus faecium clinical isolate 31386 after 24 hrs by two-fold serial dilution method; format: functional; conditions: isolate 31386, 24 h
# Enterococcus faecium [10] = experiment: Bactericidal activity against vancomycin-resistant Enterococcus faecium clinical isolate 3864 after 24 hrs by two-fold serial dilution method; format: functional; conditions: isolate 3864, 24 h
# Enterococcus faecium [11] = experiment: Bactericidal activity against vancomycin-resistant Enterococcus faecium clinical isolate 12875 after 24 hrs by two-fold serial dilution method; format: functional; conditions: isolate 12875, 24 h
# Enterococcus faecium [12] = experiment: Bactericidal activity against vancomycin-resistant Enterococcus faecium clinical isolate 147969 after 24 hrs by two-fold serial dilution method; format: functional; conditions: isolate 147969, 24 h
# Enterococcus faecium [13] = experiment: Bactericidal activity against vancomycin-resistant Enterococcus faecium clinical isolate 29/203 after 24 hrs by two-fold serial dilution method; format: functional; conditions: isolate 29/203, 24 h
# Enterococcus faecium [14] = experiment: Bactericidal activity against vancomycin-resistant Enterococcus faecium clinical isolate 30/48 after 24 hrs by two-fold serial dilution method; format: functional; conditions: isolate 30/48, 24 h
# Enterococcus faecium [15] = experiment: Bactericidal activity against vancomycin-resistant Enterococcus faecium clinical isolate 16475 after 24 hrs by two-fold serial dilution method; format: functional; conditions: isolate 16475, 24 h
# [16] = Hemolytic activity against human RBC at 5 times MIC after 1 hr by spectrophotometry; format: ADME, cell-based, Erythrocyte; conditions: red blood cells, read-out: Activity
# [17] = Hemolytic activity against human RBC at MIC after 1 hr by spectrophotometry; format: ADME, cell-based; conditions: erythrocyte
# Enterococcus [18] = experiment: Antibacterial activity against vancomycin-resistant Enterococcus clinical isolate after 18 to 20 hrs by checkerboard titration method in presence of linezolid; format: functional
# Enterococcus [19] = experiment: Antibacterial activity against Enterococcus infected in Wistar albino rat assessed as reduction in cell count at 2 times MIC, iv after 1 hr relative to control; format: functional; parameters: scale not given: the % may be the effect or the level left
# Procedure, shortened: (§1)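 Female Wistar albino rats, 40−45 days old, 125−150 g, 5 groups of 3. Enterococci were grown to log phase in MH broth, centrifuged at 1000g for 15 min, and diluted in PBS to 4 × 10^6 CFU/mL. Rats were inoculated i.v. and treated i.v. 1 h later with 12.5, 25 or 37.5 mg/kg peptide, PBS vehicle, or linezolid 25 mg/kg. Tail-vein blood taken 1 h post-treatment was plated on blood agar, incubated overnight at 37 °C, and colonies counted.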
# Enterococcus [20] = experiment: Antibacterial activity against Enterococcus infected in Wistar albino rat assessed as reduction in cell count at 3 times MIC, iv after 1 hr relative to control; format: functional; parameters: scale not given: the % may be the effect or the level left; procedure, shortened: as §1
# Enterococcus [21] = experiment: Antibacterial activity against vancomycin-resistant Enterococcus ATCC 29212 after overnight incubation by two-fold serial dilution method; format: functional
# Enterococcus faecalis [22] = experiment: Antibacterial activity against vancomycin-resistant Enterococcus faecalis clinical isolate 7670 after overnight incubation by two-fold serial dilution method; format: functional
# Enterococcus faecalis [23] = experiment: Antibacterial activity against vancomycin-resistant Enterococcus faecalis clinical isolate 22626 after overnight incubation by two-fold serial dilution method; format: functional
# Enterococcus faecalis [24] = experiment: Antibacterial activity against vancomycin-resistant Enterococcus faecalis clinical isolate 7077 after overnight incubation by two-fold serial dilution method; format: functional
# Enterococcus faecalis [25] = experiment: Antibacterial activity against vancomycin-resistant Enterococcus faecalis clinical isolate 5642 after overnight incubation by two-fold serial dilution method; format: functional
# Enterococcus faecalis [26] = experiment: Antibacterial activity against vancomycin-resistant Enterococcus faecalis clinical isolate 387702 after overnight incubation by two-fold serial dilution method; format: functional
# Enterococcus faecalis [27] = experiment: Antibacterial activity against vancomycin-resistant Enterococcus faecalis clinical isolate 27728 after overnight incubation by two-fold serial dilution method; format: functional
# Enterococcus faecalis [28] = experiment: Antibacterial activity against vancomycin-resistant Enterococcus faecalis clinical isolate 5648 after overnight incubation by two-fold serial dilution method; format: functional
# Enterococcus faecium [29] = experiment: Antibacterial activity against vancomycin-resistant Enterococcus faecium clinical isolate 7/27 after overnight incubation by two-fold serial dilution method; format: functional
# Enterococcus faecium [30] = experiment: Antibacterial activity against vancomycin-resistant Enterococcus faecium clinical isolate 28/211 after overnight incubation by two-fold serial dilution method; format: functional
# Enterococcus faecium [31] = experiment: Antibacterial activity against vancomycin-resistant Enterococcus faecium clinical isolate 31176 after overnight incubation by two-fold serial dilution method; format: functional
# Enterococcus faecium [32] = experiment: Antibacterial activity against vancomycin-resistant Enterococcus faecium clinical isolate 27/16917 after overnight incubation by two-fold serial dilution method; format: functional; conditions: isolate 27/1691
# Enterococcus faecium [33] = experiment: Antibacterial activity against vancomycin-resistant Enterococcus faecium clinical isolate 12875 after overnight incubation by two-fold serial dilution method; format: functional
# Enterococcus faecium [34] = experiment: Antibacterial activity against vancomycin-resistant Enterococcus faecium clinical isolate 27/221 after overnight incubation by two-fold serial dilution method; format: functional
# Enterococcus faecium [35] = experiment: Antibacterial activity against vancomycin-resistant Enterococcus faecium clinical isolate 29/203 after overnight incubation by two-fold serial dilution method; format: functional
# Enterococcus faecium [36] = experiment: Antibacterial activity against vancomycin-resistant Enterococcus faecium clinical isolate 5484 after overnight incubation by two-fold serial dilution method; format: functional
# Enterococcus faecium [37] = experiment: Antibacterial activity against vancomycin-resistant Enterococcus faecium clinical isolate 12/266 after overnight incubation by two-fold serial dilution method; format: functional
# Enterococcus faecium [38] = experiment: Antibacterial activity against vancomycin-resistant Enterococcus faecium clinical isolate 6/22 after overnight incubation by two-fold serial dilution method; format: functional
# Enterococcus faecium [39] = experiment: Antibacterial activity against vancomycin-resistant Enterococcus faecium clinical isolate 13246 after overnight incubation by two-fold serial dilution method; format: functional
# Enterococcus [40] = experiment: Bactericidal activity against […] after 24 hrs by two-fold serial dilution method; format: functional; conditions: ATCC 29212, 24 h
# Enterococcus faecalis [41] = experiment: Bactericidal activity against vancomycin-resistant Enterococcus faecalis clinical isolate 7670 after 24 hrs by two-fold serial dilution method; format: functional; conditions: isolate 7670, 24 h
# Enterococcus faecalis [42] = experiment: Bactericidal activity against vancomycin-resistant Enterococcus faecalis clinical isolate 22626 after 24 hrs by two-fold serial dilution method; format: functional; conditions: isolate 22626, 24 h
# Enterococcus faecalis [43] = experiment: Bactericidal activity against vancomycin-resistant Enterococcus faecalis clinical isolate 5642 after 24 hrs by two-fold serial dilution method; format: functional; conditions: isolate 5642, 24 h
# Enterococcus faecalis [44] = experiment: Bactericidal activity against vancomycin-resistant Enterococcus faecalis clinical isolate 22/203 after 24 hrs by two-fold serial dilution method; format: functional; conditions: isolate 22/203, 24 h
substance,measurement,setting,value
H-RWRLLLLKKH-OH,MBC,Enterococcus faecalis [1],25 µg/mL
same,MBC,Enterococcus faecalis [2],25 µg/mL
same,MBC,Enterococcus faecium [3],25 µg/mL
same,MBC,Enterococcus faecium [4],25 µg/mL
same,MBC,Enterococcus faecium [5],25 µg/mL
same,MBC,Enterococcus faecium [6],25 µg/mL
same,MBC,Enterococcus faecium [7],25 µg/mL
same,MBC,Enterococcus faecium [8],25 µg/mL
same,MBC,Enterococcus faecium [9],25 µg/mL
same,MBC,Enterococcus faecium [10],25 µg/mL
same,MBC,Enterococcus faecium [11],25 µg/mL
same,MBC,Enterococcus faecium [12],25 µg/mL
same,MBC,Enterococcus faecium [13],25 µg/mL
same,MBC,Enterococcus faecium [14],25 µg/mL
same,MBC,Enterococcus faecium [15],25 µg/mL
same,"hemolysis at 1 h, 5 times MIC",[16],< 5%
same,Activity,[17],Non-toxic
same,fractional inhibitory concentration index (FICI),Enterococcus [18],2
same,Activity,Enterococcus [19],76%
same,Activity,Enterococcus [20],82%
same,MIC,Enterococcus [21],25 µg/mL
same,MIC,Enterococcus faecalis [22],12.5 µg/mL
same,MIC,Enterococcus faecalis [23],12.5 µg/mL
same,MIC,Enterococcus faecalis [24],12.5 µg/mL
same,MIC,Enterococcus faecalis [25],12.5 µg/mL
same,MIC,Enterococcus faecalis [26],6.25 µg/mL
same,MIC,Enterococcus faecalis [27],6.25 µg/mL
same,MIC,Enterococcus faecalis [28],12.5 µg/mL
same,MIC,Enterococcus faecium [29],12.5 µg/mL
same,MIC,Enterococcus faecium [30],12.5 µg/mL
same,MIC,Enterococcus faecium [31],6.25 µg/mL
same,MIC,Enterococcus faecium [32],12.5 µg/mL
same,MIC,Enterococcus faecium [33],12.5 µg/mL
same,MIC,Enterococcus faecium [34],12.5 µg/mL
same,MIC,Enterococcus faecium [35],12.5 µg/mL
same,MIC,Enterococcus faecium [36],12.5 µg/mL
same,MIC,Enterococcus faecium [37],6.25 µg/mL
same,MIC,Enterococcus faecium [38],12.5 µg/mL
same,MIC,Enterococcus faecium [39],12.5 µg/mL
same,MBC,Enterococcus [40],25 µg/mL
same,MBC,Enterococcus faecalis [41],25 µg/mL
same,MBC,Enterococcus faecalis [42],25 µg/mL
same,MBC,Enterococcus faecalis [43],25 µg/mL
same,MBC,Enterococcus faecalis [44],25 µg/mL

# From ChEMBL document CHEMBL3352237, “Synthesis and biological evaluation of novel peptide BF2 as an antibacterial agent against clinical isolates of vancomycin-resistant enterococci” (J Med Chem, 2014)
